Measured values: ChEMBL document CHEMBL1135823, “Discovery and SAR of a novel selective and orally bioavailable nonpeptide classical competitive inhibitor class of protein-tyrosine phosphatase 1B” (J Med Chem, 2002)
Several values for one entry are separate records, joined by “and”; a condition that tells them apart may be missing. Identical values can stand only once.

Columns and labels:
[1] = target: Receptor-type tyrosine-protein phosphatase F (Homo sapiens, UniProt P10586); experiment: Inhibitory effect against human Protein-tyrosine phosphatase Lar using p-nitrophenyl phosphate substrate at a pH 7.0
Summary of the method: (§1)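 Ki from pNPP hydrolysis assays at pH 7 with recombinant PTPs (CD45, LAR, PTPα).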

[2] = Oral bioavailability; assay type: ADME, organism-based; conditions: eutheria, in vivo, read-out: f (po)
[3] = target: T1, Tyrosine-protein phosphatase non-receptor type 1 (Homo sapiens, UniProt P18031); experiment: Inhibitory effect against recombinant human protein-tyrosine phosphatase 1B (PTP1B), using p-nitrophenyl phosphate substrate at pH 5.5.
T1 sequence (P18031 whole entry): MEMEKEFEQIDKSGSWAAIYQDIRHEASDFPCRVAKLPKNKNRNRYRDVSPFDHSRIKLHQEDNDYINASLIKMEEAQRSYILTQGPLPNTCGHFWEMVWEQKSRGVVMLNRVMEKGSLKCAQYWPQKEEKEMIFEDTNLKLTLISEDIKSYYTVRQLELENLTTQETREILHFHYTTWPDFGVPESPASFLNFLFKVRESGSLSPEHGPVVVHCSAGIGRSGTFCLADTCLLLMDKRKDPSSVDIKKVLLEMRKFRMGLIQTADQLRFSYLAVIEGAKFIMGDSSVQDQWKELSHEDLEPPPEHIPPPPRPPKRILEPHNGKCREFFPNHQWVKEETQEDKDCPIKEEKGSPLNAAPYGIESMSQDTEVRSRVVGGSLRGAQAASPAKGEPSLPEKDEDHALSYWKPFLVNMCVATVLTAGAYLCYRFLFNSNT

[4] = Pharmacokinetic Parameter clearance was reported for Protein Tyrosine Phosphatase 1B; assay type: ADME, organism-based; conditions: in vivo
[5] = Pharmacokinetic Parameter t1/2 was reported for Protein Tyrosine Phosphatase 1B; assay type: ADME, organism-based; conditions: in vivo
[6] = target: Receptor-type tyrosine-protein phosphatase alpha (Homo sapiens, UniProt P18433); experiment: Inhibitory effect against human Protein-tyrosine phosphatase alpha (PTPalpha) using p-nitrophenyl phosphate substrate at a pH 7.0; summary of the method: as §1
[7] = target: T2, Receptor-type tyrosine-protein phosphatase C (Homo sapiens, UniProt P08575); experiment: Inhibitory effect against human CD45 tyrosine phosphatase using p-nitrophenyl phosphate substrate at a pH 7.0; summary of the method: as §1
T2 sequence (P08575 whole entry): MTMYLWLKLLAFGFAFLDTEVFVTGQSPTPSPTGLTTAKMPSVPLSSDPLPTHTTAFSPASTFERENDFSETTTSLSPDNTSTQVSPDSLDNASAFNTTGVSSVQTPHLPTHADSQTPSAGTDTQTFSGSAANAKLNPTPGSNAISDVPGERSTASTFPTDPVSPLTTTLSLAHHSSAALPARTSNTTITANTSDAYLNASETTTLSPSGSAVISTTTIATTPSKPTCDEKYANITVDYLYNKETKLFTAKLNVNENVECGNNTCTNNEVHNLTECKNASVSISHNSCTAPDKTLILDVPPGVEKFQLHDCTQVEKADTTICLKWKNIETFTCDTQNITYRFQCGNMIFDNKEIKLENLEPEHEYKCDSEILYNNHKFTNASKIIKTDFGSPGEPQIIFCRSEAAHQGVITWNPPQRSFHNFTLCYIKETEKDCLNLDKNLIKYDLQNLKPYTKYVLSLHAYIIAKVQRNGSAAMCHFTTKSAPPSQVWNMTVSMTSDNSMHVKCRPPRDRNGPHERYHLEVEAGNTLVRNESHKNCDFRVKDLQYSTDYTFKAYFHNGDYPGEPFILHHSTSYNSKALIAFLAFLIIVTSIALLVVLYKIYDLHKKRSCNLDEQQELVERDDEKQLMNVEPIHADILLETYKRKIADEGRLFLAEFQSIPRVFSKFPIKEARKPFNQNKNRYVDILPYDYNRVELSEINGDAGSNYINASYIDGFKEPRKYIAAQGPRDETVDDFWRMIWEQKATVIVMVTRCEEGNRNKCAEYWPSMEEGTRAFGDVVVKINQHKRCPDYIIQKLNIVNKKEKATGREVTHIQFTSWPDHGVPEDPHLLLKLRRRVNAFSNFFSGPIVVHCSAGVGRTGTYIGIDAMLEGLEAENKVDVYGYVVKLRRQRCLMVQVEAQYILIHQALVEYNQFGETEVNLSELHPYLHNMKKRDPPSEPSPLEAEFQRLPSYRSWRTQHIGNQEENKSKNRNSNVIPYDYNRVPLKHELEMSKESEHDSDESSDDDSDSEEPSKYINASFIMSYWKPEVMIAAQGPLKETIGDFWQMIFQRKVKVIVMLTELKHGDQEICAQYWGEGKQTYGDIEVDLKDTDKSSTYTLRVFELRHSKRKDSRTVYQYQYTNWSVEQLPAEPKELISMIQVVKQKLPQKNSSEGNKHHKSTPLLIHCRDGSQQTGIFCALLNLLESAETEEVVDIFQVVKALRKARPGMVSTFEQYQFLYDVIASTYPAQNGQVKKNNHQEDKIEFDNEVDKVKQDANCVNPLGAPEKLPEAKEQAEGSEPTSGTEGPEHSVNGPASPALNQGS

[8] = Pharmacokinetic Parameter Vss was reported for Protein Tyrosine Phosphatase 1B; assay type: ADME, organism-based; conditions: in vivo; read-out: Vss
[9] = target: T1, Tyrosine-protein phosphatase non-receptor type 1; experiment: Inhibition of human recombinant Protein-tyrosine phosphatase 1B.
Summary of the method: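 Enzyme is a soluble recombinant human PTP1B (residues 1–321). Ki is measured at pH 5.5 with p-nitrophenyl phosphate (pNPP) as substrate.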

Sequence of Receptor-type tyrosine-protein phosphatase F (P10586 whole entry): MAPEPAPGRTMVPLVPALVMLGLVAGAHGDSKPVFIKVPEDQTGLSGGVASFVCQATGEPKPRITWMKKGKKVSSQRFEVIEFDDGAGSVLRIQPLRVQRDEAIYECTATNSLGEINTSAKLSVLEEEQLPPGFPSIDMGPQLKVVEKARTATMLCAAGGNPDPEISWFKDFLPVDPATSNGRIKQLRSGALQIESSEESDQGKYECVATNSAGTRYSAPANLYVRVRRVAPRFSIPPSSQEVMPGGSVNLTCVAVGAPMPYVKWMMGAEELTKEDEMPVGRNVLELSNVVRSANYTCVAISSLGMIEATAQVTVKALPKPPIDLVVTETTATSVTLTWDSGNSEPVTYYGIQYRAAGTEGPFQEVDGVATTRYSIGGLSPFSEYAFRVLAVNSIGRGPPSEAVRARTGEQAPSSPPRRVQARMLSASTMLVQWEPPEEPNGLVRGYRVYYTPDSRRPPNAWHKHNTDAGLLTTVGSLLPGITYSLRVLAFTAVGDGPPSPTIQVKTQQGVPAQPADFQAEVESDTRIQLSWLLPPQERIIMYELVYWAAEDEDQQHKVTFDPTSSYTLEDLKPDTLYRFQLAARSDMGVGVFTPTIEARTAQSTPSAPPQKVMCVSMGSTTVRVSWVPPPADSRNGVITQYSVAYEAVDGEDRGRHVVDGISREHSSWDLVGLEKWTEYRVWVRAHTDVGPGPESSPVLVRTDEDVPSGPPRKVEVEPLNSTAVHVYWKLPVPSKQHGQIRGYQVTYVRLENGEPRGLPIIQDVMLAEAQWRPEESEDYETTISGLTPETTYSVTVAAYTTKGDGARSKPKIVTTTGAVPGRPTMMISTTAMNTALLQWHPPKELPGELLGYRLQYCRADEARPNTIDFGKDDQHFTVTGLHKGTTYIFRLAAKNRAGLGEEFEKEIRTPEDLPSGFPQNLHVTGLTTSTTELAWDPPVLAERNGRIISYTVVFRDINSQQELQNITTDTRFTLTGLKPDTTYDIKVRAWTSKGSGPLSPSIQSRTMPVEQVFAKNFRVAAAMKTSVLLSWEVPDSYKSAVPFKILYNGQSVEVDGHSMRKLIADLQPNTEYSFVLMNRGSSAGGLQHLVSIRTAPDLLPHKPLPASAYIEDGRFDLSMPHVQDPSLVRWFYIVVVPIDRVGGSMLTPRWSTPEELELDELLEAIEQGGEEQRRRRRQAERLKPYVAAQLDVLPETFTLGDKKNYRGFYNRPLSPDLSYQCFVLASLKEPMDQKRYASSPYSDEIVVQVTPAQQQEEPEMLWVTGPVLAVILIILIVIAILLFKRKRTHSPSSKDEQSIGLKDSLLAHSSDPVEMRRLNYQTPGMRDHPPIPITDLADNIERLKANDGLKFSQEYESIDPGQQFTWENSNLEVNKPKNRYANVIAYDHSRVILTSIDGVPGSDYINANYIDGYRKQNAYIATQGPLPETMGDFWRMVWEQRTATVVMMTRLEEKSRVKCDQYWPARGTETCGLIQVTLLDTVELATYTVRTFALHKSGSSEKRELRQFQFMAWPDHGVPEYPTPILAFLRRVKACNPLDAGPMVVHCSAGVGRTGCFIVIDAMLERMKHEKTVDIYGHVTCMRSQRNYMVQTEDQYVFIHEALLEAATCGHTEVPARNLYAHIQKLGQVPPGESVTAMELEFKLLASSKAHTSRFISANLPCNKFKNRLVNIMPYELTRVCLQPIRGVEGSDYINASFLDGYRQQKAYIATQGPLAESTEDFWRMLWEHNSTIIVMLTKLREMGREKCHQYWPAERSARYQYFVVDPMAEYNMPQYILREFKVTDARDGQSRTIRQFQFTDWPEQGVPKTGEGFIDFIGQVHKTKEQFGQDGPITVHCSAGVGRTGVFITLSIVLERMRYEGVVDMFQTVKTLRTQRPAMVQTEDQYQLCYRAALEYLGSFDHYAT
Sequence of Receptor-type tyrosine-protein phosphatase alpha (P18433 whole entry): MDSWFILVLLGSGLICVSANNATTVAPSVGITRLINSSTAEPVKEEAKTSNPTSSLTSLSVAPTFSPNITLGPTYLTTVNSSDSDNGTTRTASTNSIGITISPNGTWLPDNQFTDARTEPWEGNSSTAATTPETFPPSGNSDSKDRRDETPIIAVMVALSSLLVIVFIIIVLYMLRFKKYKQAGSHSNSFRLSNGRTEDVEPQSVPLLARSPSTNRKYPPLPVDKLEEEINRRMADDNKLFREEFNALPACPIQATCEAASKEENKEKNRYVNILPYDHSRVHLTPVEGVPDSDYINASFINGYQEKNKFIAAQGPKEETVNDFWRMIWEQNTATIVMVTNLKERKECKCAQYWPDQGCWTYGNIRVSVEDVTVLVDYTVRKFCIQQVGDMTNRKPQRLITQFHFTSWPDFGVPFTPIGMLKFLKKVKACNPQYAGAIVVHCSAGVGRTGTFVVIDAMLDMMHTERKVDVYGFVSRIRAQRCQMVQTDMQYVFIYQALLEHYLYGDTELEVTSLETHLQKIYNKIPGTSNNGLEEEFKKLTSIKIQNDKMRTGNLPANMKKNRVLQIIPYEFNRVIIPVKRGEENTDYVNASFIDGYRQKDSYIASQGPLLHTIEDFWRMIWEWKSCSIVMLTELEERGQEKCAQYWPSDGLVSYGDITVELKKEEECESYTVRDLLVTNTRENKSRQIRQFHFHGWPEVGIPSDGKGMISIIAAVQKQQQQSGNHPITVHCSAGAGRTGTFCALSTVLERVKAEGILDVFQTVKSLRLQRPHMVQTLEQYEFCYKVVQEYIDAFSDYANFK

Ki [1]: 2100 µM
bioavailability [2]: 13%
Ki [3]: 0.27 µM
clearance [4]: 0.384 L/h/kg
half-life [5]: 2.82 h
Ki [6]: 2100 µM
Ki [7]: 1400 µM
Vd [8]: 0.9 L/kg
Ki [9]: 3.2 µM and 7.2 µM
SMILES: O=C(O)C(=O)Nc1sc2c(c1C(=O)O)CCN(CCc1ccccc1)C2
